Data taken from ChEMBL document CHEMBL1126958, “Quinolinecarboxylic acids. 3. Synthesis and antibacterial evaluation of 2-substituted-7-oxo-2,3-dihydro-7H-pyrido[1,2,3-de] [1,4]benzothiazine-6-carboxylic acids related to rufloxacin” (J Med Chem, 1993).
≈ marks a conversion by molar mass, not a printed value.

Experiments:
Pseudomonas aeruginosa = assay: Minimal inhibitory concentration against Pseudomonas aeruginosa ATCC 9027 strain; type: functional
In short: (§1)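 Agar dilution on TSA agar; compounds added by 2-fold dilution to melted medium at 50 °C just before pouring. Organisms stored at –80 °C, diluted in peptonated water to 1–2 × 10^7 CFU, applied with multipoint inoculator. MIC = lowest concentration preventing visible growth after 24 h at 35 °C.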

[1] = Urinary excretion in rat after 0-4 hours of oral administration at 50 mg/kg; type: ADME, organism-based; parameters: dose 50 mg/kg, route oral; details: urine
In short: (§2)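 Fasted male Wistar rats, three per group, dosed orally at 50 mg/kg. Urine collected over 0-4, 4-8 and 8-24 h, diluted 1:100 in ultrapure water, then treated with water and 70% perchloric acid, vortexed and centrifuged. Supernatant analysed by HPLC with pH 2.8 KH2PO4/phosphoric acid mobile phase. Result given as % of administered dose excreted.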

[2] = Plasma concentration level in rat after 4 hours of oral administration at 50 mg/kg; type: ADME, organism-based; parameters: dose 50 mg/kg, route oral
In short: (§3)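 Fasted male Wistar rats, three per group, single oral dose 50 mg/kg. Plasma taken at timed points, deproteinized with 70% perchloric acid, vortexed, centrifuged; supernatant analysed by HPLC, mobile-phase buffer 0.01 M KH2PO4 brought to pH 2.8 with phosphoric acid. Values as mean ± error over the group.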

Enterobacter cloacae = assay: Minimal inhibitory concentration against Enterobacter cloacae OMNFI174 strain; type: functional; in short: as §1
[3] = Minimal inhibitory concentration against Shigella enteritidis strain; type: functional; in short: as §1
Proteus vulgaris = assay: Minimal inhibitory concentration against Proteus vulgaris CNUR6 strain; type: functional; in short: as §1
[4] = Urinary excretion in rat after 8-24 hours of oral administration at 50 mg/kg; type: ADME, organism-based; parameters: dose 50 mg/kg, route oral; details: urine; in short: as §2
Enterococcus faecalis = assay: Minimal inhibitory concentration against Streptococcus faecalis LEP strain; type: functional; in short: as §1
[5] = Plasma concentration level in rat after 1 hour of oral administration at 50 mg/kg; type: ADME, organism-based; parameters: dose 50 mg/kg, route oral; in short: as §3
Escherichia coli = assay: Minimal inhibitory concentration against Escherichia coli ISF 432 strain; type: functional; in short: as §1
[6] = Plasma concentration level in rat after 15 hours of oral administration at 50 mg/kg; type: ADME, organism-based; parameters: dose 50 mg/kg, route oral; in short: as §3
Klebsiella pneumoniae = assay: Minimal inhibitory concentration against Klebsiella pneumoniae ATCC 10031 strain; type: functional; in short: as §1
Staphylococcus aureus = assay: Minimal inhibitory concentration against […] aureus ATCC 6538 strain; type: functional; in short: as §1
[7] = Urinary excretion in rat after 4-8 hours of oral administration at 50 mg/kg; type: ADME, organism-based; parameters: dose 50 mg/kg, route oral; details: urine; in short: as §2

CN1CCN(c2c(F)cc3c(=O)c(C(=O)O)cn4c3c2SCC4)CC1 [RUFLOXACIN]
MIC (Pseudomonas aeruginosa): 8 µg/mL (≈ 22 µM)
dose excreted [1]: 2.18%
concentration at 4 h [2]: 4430 ng/mL
MIC (Enterobacter cloacae): 2 µg/mL (≈ 5.5 µM)
MIC [3]: 2 µg/mL (≈ 5.5 µM)
MIC (Proteus vulgaris): 4 µg/mL (≈ 11 µM)
dose excreted [4]: 15.6%
MIC (Enterococcus faecalis): 16 µg/mL (≈ 44 µM)
concentration at 1 h [5]: 7740 ng/mL
MIC (Escherichia coli): 0.25 µg/mL (≈ 0.688 µM)
concentration at 15 h [6]: 410 ng/mL
MIC (Klebsiella pneumoniae): 0.12 µg/mL (≈ 0.33 µM)
MIC (Staphylococcus aureus): 1 µg/mL (≈ 2.75 µM)
dose excreted [7]: 10.5%

CC1Cn2cc(C(=O)O)c(=O)c3cc(F)c(N4CCN(c5ccc(F)cc5)CC4)c(c32)S1 (stereo not given)
MIC (Pseudomonas aeruginosa): > 64 µg/mL
MIC (Enterobacter cloacae): > 64 µg/mL
MIC [3]: > 64 µg/mL
MIC (Proteus vulgaris): > 64 µg/mL
MIC (Enterococcus faecalis): 4 µg/mL (≈ 8.74 µM)
MIC (Escherichia coli): 8 µg/mL (≈ 17.5 µM)
MIC (Klebsiella pneumoniae): > 64 µg/mL
MIC (Staphylococcus aureus): 8 µg/mL (≈ 17.5 µM)

CC1Cn2cc(C(=O)O)c(=O)c3cc(F)c(-n4ccnc4)c(c32)S1 (stereo not given)
MIC (Pseudomonas aeruginosa): 64 µg/mL (≈ 185 µM)
MIC (Enterobacter cloacae): 16 µg/mL (≈ 46.3 µM)
MIC [3]: 4 µg/mL (≈ 11.6 µM)
MIC (Proteus vulgaris): > 64 µg/mL
MIC (Enterococcus faecalis): 32 µg/mL (≈ 92.7 µM)
MIC (Escherichia coli): 0.12 µg/mL (≈ 0.347 µM)
MIC (Klebsiella pneumoniae): 0.25 µg/mL (≈ 0.724 µM)
MIC (Staphylococcus aureus): 16 µg/mL (≈ 46.3 µM)

CC1Cn2cc(C(=O)O)c(=O)c3cc(F)c(N4CCCC4)c(c32)S1 (stereo not given)
MIC (Pseudomonas aeruginosa): > 64 µg/mL
MIC (Enterobacter cloacae): 16 µg/mL (≈ 45.9 µM)
MIC [3]: 16 µg/mL (≈ 45.9 µM)
MIC (Proteus vulgaris): > 64 µg/mL
MIC (Enterococcus faecalis): 32 µg/mL (≈ 91.8 µM)
MIC (Escherichia coli): 0.25 µg/mL (≈ 0.718 µM)
MIC (Klebsiella pneumoniae): 2 µg/mL (≈ 5.74 µM)
MIC (Staphylococcus aureus): 2 µg/mL (≈ 5.74 µM)

CCNCC1CCN(c2c(F)cc3c(=O)c(C(=O)O)cn4c3c2SC(C)C4)C1 (stereo not given)
MIC (Pseudomonas aeruginosa): > 64 µg/mL
MIC (Enterobacter cloacae): 8 µg/mL (≈ 19.7 µM)
MIC [3]: 8 µg/mL (≈ 19.7 µM)
MIC (Proteus vulgaris): > 64 µg/mL
MIC (Enterococcus faecalis): 16 µg/mL (≈ 39.5 µM)
MIC (Escherichia coli): 0.25 µg/mL (≈ 0.617 µM)
MIC (Klebsiella pneumoniae): 0.25 µg/mL (≈ 0.617 µM)
MIC (Staphylococcus aureus): 4 µg/mL (≈ 9.86 µM)

O=C(O)c1cn2c3c(c(Cl)c(F)cc3c1=O)SC(c1cccc(F)c1)C2 (stereo not given)
MIC (Pseudomonas aeruginosa): > 64 µg/mL
MIC (Enterobacter cloacae): > 64 µg/mL
MIC [3]: > 64 µg/mL
MIC (Proteus vulgaris): > 64 µg/mL
MIC (Enterococcus faecalis): 32 µg/mL (≈ 81.3 µM)
MIC (Escherichia coli): 2 µg/mL (≈ 5.08 µM)
MIC (Klebsiella pneumoniae): 2 µg/mL (≈ 5.08 µM)
MIC (Staphylococcus aureus): 2 µg/mL (≈ 5.08 µM)

CC1Cn2cc(C(=O)O)c(=O)c3cc(F)c(N4CCN(C)CC4)c(c32)S1 (stereo not given)
MIC (Pseudomonas aeruginosa): 16 µg/mL (≈ 42.4 µM)
dose excreted [1]: 1.5%
concentration at 4 h [2]: 7610 ng/mL
MIC (Enterobacter cloacae): 4 µg/mL (≈ 10.6 µM)
MIC [3]: 2 µg/mL (≈ 5.3 µM)
MIC (Proteus vulgaris): 32 µg/mL (≈ 84.8 µM)
dose excreted [4]: 5.17%
MIC (Enterococcus faecalis): 32 µg/mL (≈ 84.8 µM)
concentration at 1 h [5]: 14100 ng/mL
MIC (Escherichia coli): 0.25 µg/mL (≈ 0.662 µM)
concentration at 15 h [6]: 270 ng/mL
MIC (Klebsiella pneumoniae): 0.25 µg/mL (≈ 0.662 µM)
MIC (Staphylococcus aureus): 1 µg/mL (≈ 2.65 µM)
dose excreted [7]: 2.59%

O=C(O)c1cn2c3c(c(N4CCNCC4)c(F)cc3c1=O)SC(c1ccc(F)cc1)C2 (stereo not given)
MIC (Pseudomonas aeruginosa): > 64 µg/mL
MIC (Enterobacter cloacae): 32 µg/mL (≈ 72.2 µM)
MIC [3]: 32 µg/mL (≈ 72.2 µM)
MIC (Proteus vulgaris): > 64 µg/mL
MIC (Enterococcus faecalis): 16 µg/mL (≈ 36.1 µM)
MIC (Escherichia coli): 2 µg/mL (≈ 4.51 µM)
MIC (Klebsiella pneumoniae): 16 µg/mL (≈ 36.1 µM)
MIC (Staphylococcus aureus): 16 µg/mL (≈ 36.1 µM)

O=C(O)c1cn2c3c(c(Cl)c(F)cc3c1=O)SC(c1ccccc1F)C2 (stereo not given)
MIC (Pseudomonas aeruginosa): > 64 µg/mL
MIC (Enterobacter cloacae): > 64 µg/mL
MIC [3]: > 64 µg/mL
MIC (Proteus vulgaris): > 64 µg/mL
MIC (Enterococcus faecalis): 4 µg/mL (≈ 10.2 µM)
MIC (Escherichia coli): 0.5 µg/mL (≈ 1.27 µM)
MIC (Klebsiella pneumoniae): 0.5 µg/mL (≈ 1.27 µM)
MIC (Staphylococcus aureus): 8 µg/mL (≈ 20.3 µM)

O=C(O)c1cn2c3c(c(Cl)c(F)cc3c1=O)SC(c1ccc(F)cc1)C2 (stereo not given)
MIC (Pseudomonas aeruginosa): > 64 µg/mL
MIC (Enterobacter cloacae): 8 µg/mL (≈ 20.3 µM)
MIC [3]: > 64 µg/mL
MIC (Proteus vulgaris): > 64 µg/mL
MIC (Enterococcus faecalis): 8 µg/mL (≈ 20.3 µM)
MIC (Escherichia coli): 0.25 µg/mL (≈ 0.635 µM)
MIC (Klebsiella pneumoniae): 0.25 µg/mL (≈ 0.635 µM)
MIC (Staphylococcus aureus): 4 µg/mL (≈ 10.2 µM)

CC1Cn2cc(C(=O)O)c(=O)c3cc(F)c(Cl)c(c32)S1 (stereo not given)
MIC (Pseudomonas aeruginosa): 32 µg/mL (≈ 102 µM)
MIC (Enterobacter cloacae): 2 µg/mL (≈ 6.37 µM)
MIC [3]: 4 µg/mL (≈ 12.7 µM)
MIC (Proteus vulgaris): > 64 µg/mL
MIC (Enterococcus faecalis): 32 µg/mL (≈ 102 µM)
MIC (Escherichia coli): 0.12 µg/mL (≈ 0.382 µM)
MIC (Klebsiella pneumoniae): 8 µg/mL (≈ 25.5 µM)
MIC (Staphylococcus aureus): 2 µg/mL (≈ 6.37 µM)
